From ChEMBL document CHEMBL1141958, “Toll-like receptor 2 antagonists. Part 1: preliminary SAR investigation of novel synthetic phospholipids” (Bioorg Med Chem Lett, 2005)

Tests used:
[1] = target: T1, Toll-like receptor 2 (Homo sapiens, UniProt O60603); experiment: Antagonistic potency at TLR2 expressed in HEK293 cells; format: functional, cell-based
[2] = target: Toll-like receptor 4 (Homo sapiens, UniProt O00206); experiment: Antagonistic potency at human TLR4 expressed in HEK293 cells; format: functional, cell-based
[3] = target: T1, Toll-like receptor 2; experiment: Antagonistic activity at TLR in human PBMC; format: functional
Outline: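 PBMCs purified from heparinized blood of healthy human donors, seeded at 50,000 cells per well. Pam3CysSK4 (50 ng/ml) added together with compound at 30, 10, 3, 1, 0.3, 0.1 and 0.03 µM; 6 h at 37 °C. Supernatants collected by centrifugation, stored at -20 °C, TNFα measured by ELISA.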

T1 sequence (O60603 whole entry): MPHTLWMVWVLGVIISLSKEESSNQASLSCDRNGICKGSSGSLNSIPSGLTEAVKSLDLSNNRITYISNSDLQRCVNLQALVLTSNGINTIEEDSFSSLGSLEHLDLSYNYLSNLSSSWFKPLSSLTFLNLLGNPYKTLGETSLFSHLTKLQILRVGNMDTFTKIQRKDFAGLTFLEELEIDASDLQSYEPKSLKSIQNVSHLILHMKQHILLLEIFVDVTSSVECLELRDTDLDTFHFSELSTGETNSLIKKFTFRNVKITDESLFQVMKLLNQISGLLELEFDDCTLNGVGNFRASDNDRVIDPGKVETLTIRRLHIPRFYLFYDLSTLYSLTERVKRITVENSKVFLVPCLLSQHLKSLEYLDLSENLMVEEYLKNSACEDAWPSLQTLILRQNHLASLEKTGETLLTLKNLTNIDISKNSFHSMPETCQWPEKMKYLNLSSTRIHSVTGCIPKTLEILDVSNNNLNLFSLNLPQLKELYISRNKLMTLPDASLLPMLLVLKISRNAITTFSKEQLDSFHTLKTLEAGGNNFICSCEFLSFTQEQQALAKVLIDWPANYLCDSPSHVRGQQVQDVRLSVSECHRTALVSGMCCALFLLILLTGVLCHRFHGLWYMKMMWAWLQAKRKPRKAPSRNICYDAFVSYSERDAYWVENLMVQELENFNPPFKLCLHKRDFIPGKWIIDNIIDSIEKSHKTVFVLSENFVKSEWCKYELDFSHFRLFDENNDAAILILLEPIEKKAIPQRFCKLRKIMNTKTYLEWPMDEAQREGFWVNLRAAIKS
Toll-like receptor 4, sequence (O00206 whole entry): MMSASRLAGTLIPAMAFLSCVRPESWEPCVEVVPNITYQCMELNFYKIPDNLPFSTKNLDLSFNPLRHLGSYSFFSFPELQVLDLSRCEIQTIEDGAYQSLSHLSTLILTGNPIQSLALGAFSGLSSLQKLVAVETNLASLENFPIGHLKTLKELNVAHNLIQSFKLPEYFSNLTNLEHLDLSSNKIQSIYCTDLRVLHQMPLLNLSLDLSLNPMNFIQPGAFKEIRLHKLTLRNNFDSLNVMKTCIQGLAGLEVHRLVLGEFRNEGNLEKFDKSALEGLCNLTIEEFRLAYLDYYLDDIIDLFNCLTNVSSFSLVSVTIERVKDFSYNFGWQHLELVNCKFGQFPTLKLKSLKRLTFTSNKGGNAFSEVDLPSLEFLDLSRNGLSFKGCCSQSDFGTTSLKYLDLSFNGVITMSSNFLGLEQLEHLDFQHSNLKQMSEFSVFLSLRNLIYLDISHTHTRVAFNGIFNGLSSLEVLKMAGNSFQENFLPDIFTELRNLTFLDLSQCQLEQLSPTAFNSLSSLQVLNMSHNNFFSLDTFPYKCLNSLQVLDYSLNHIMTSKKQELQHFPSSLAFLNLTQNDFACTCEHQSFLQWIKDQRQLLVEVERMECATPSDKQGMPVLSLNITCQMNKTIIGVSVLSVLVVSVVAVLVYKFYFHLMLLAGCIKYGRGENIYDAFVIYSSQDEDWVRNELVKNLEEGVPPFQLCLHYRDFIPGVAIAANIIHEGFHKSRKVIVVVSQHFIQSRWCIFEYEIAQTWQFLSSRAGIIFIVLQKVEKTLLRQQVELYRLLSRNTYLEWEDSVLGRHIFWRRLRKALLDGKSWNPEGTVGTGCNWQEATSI

Structure (SMILES)	IC50 [1] [µM]	IC50 [2] [nM]	IC50 [3] [nM]
CCCCCCCCCCCCCC(=O)O[C@H](COCC[C@@H](CCCCCCC)OC(=O)CCCCCCCCCCC)COP(=O)(O)OCCNC(=O)C(Cc1ccc(O)cc1)C(=O)O (some centres undefined)	1.25	–	–
CCCCCCCCCCCCCC(=O)N[C@@H](COCC[C@@H](CCCCCCC)OC(=O)CCCCCCCCCCC)COP(=O)(O)OCCNC(=O)C(Cc1ccc(O)cc1)C(=O)O (some centres undefined)	22	250	–
CCCCCCCCCCCCCC(=O)N[C@H](COCC[C@@H](CCCCCCC)OC(=O)CCCCCCCCCCC)COP(=O)(O)OCCNC(=O)CCc1ccc(O)cc1	2.15	–	–
CCCCCCCCCCCCCC(=O)N[C@H](COCC[C@@H](CCCCCCC)NC(=O)CCCCCCCCCCC)COP(=O)(O)OCCNC(=O)C(Cc1ccc(O)cc1)C(=O)O (some centres undefined)	5.2	–	–

More lines, now with the values ahead:

IC50 [1] [µM]	IC50 [2] [nM]	IC50 [3] [nM]	Structure (SMILES)
6.46	160	–	CCCCCCCCCCCCCC(=O)N[C@H](COCC[C@H](CCCCCCC)OC(=O)CCCCCCCCCCC)COP(=O)(O)OCCNC(=O)C(Cc1ccc(O)cc1)C(=O)O (some centres undefined)
6.9	80	–	CCCCCCCCCCCCCC(=O)N[C@@H](COCC[C@H](CCCCCCC)OC(=O)CCCCCCCCCCC)COP(=O)(O)OCCNC(=O)C(Cc1ccc(O)cc1)C(=O)O (some centres undefined)
0.95	–	–	CCCCCCCCCCCCCC(=O)N[C@@H](COP(=O)(O)OCCNC(=O)C(Cc1ccc(O)cc1)C(=O)O)C(=O)OCC[C@@H](CCCCCCC)OC(=O)CCCCCCCCCCC (some centres undefined)
3.07	350	1600	CCCCCCCCCCCCCC(=O)N[C@H](COCC[C@@H](CCCCCCC)OC(=O)CCCCCCCCCCC)COP(=O)(O)OCCNC(=O)C(Cc1ccc(O)cc1)C(=O)O (some centres undefined)
0.9	–	–	CCCCCCCCCCCCCC(=O)N[C@@H](COP(=O)(O)OCCNC(=O)C(Cc1ccc(O)cc1)C(=O)O)C(=O)NCC[C@@H](CCCCCCC)OC(=O)CCCCCCCCCCC (some centres undefined)
